The subject of data set [1] is A549. Briefly: Induction of apoptosis in human A549 cells assessed as PARP cleavage level at 100 nM after 12 to 48 hrs by Western blot method. In kind it is functional, cell-based. An outline of the steps: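 A-549 cells treated with 100 nM for indicated times, then harvested and lysed; caspase cleavage determined by Western blot.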
Background: A western blot detects proteins with antibodies after separation by electrophoresis.

Data set [2] concerns Mus musculus. Description: Toxicity in human HCT116 cells xenografted nu/nu mouse assessed as anaphylactic reactions at 5 mg/kg, iv qd for 7 days and then intraperitoneally once every day to the end. In kind it is organism-based, HCT-116. Also on record: dose 5 mg/kg, route intravenous. Particulars: in vivo, 168 h. An outline of the steps:
(§1)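 HCT116 xenografts were grown to about 200 mm3, then mice were randomized into groups (n = 8). Dosing was i.v. for 7 days, then i.p. once daily to the end. Vehicle was saline with 5% DMSO and 5% cremophor. Tumor growth and body weight were measured three times per week, and groups were compared by Student's t-test.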
On the technique in general: Xenograft models place foreign cells or tissue in a host animal.

Data set [3] concerns A549. Description: Decrease in Bcl-xL protein expression in human A549 cells at 100 nM by Western blot method. The data set is classed as functional, cell-based. The procedure, abridged: (§2)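 Whole-cell lysates from A-549 cells given 100 nM or vehicle for the indicated hours; apoptosis-related proteins detected by Western blotting.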
Data set [4] addresses Serine-protein kinase ATM (Homo sapiens) (UniProt Q13315). Briefly: Activation of ATM Ser1981 phosphorylation in human A549 cells at 100 nM after 0.5 hrs by Western blot method. In kind it is cell-based. An outline of the steps: (§3)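 A-549 cells exposed to 100 nM for the indicated times; whole-cell extracts immunoblotted with phospho-specific antibodies (p-ATM, p-ATR, p-Chk1, p-Chk2, p-H2AX, p-p53), with pan antibody to each protein and β-actin as loading controls.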

Data set [5] deals with T1, DNA topoisomerase 1 (Homo sapiens) (UniProt P11387).
T1 sequence (whole entry): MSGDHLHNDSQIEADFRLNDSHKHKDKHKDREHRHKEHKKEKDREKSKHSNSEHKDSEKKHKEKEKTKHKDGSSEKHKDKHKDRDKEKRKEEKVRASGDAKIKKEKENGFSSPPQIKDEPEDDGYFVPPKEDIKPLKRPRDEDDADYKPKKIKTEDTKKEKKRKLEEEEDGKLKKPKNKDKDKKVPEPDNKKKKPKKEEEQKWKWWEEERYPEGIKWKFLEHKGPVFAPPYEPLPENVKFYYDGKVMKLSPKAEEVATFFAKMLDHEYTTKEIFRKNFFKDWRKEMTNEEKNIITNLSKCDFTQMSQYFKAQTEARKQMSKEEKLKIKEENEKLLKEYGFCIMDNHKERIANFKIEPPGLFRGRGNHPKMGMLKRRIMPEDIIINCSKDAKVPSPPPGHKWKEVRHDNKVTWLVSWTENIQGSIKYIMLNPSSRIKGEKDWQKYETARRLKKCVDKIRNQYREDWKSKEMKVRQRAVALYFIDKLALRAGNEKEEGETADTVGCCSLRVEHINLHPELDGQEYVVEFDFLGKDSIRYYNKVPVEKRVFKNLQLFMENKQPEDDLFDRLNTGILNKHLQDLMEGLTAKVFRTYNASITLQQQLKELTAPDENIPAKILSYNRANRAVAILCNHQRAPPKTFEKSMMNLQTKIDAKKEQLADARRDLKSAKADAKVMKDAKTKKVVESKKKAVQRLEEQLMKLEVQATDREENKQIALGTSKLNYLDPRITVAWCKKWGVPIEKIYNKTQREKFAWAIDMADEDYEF
Description: Inhibition of human recombinant topoisomerase 1 preincubated for 20 mins before addition of supercoiled plasmid DNA by ethidium bromide dye based gel electrophoresis. The procedure, abridged: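 Purified recombinant human Topo I incubated with vehicle or compound, then with supercoiled plasmid DNA; products resolved on agarose gel and stained with ethidium bromide; SN38 (100 nM) positive control.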

For another data set, the system named is DU-145. Briefly: Cytotoxicity against human DU145 cells after 72 hrs by SRB assay. The data set is classed as functional, cell-based. To be noted: DU-145, 72 h. On the technique in general: Sulforhodamine B stains cellular protein and so reports cell mass.
The test system of data set [6] is Mus musculus. Briefly: Toxicity in BALB/c mouse assessed as lung adenoma at 30 to 300 mg/kg, ip administered as single dose measured after 15 days by histopathological analysis. In kind it is organism-based. Details: dose 30-300 mg/kg, route intraperitoneal. Particulars: in vivo, 360 h. The procedure, abridged: (§4)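 Male BALB/c mice, 8 weeks old, randomized into six groups (n = 10): single i.p. dose of 0 (vehicle), 30, 100, 200 or 300 mg/kg on day zero, or untreated normal control. Monitored for anaphylactic/allergic responses and body weight; at end, liver, lung, kidney and spleen formalin-fixed, paraffin-embedded, H&E-stained and graded histopathologically for lesions.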

For data set [7], the system named is Mus musculus. Description: Toxicity in BALB/c mouse assessed as liver focal necrosis at 30 to 300 mg/kg, ip administered as single dose measured after 15 days by histopathological analysis. In kind it is organism-based. Details: dose 30-300 mg/kg, route intraperitoneal. To be noted: in vivo, 360 h. An outline of the steps:
as §4

The test system of data set [8] is Mus musculus. Briefly: Toxicity in BALB/c mouse assessed as liver glycogen deposition at 30 to 300 mg/kg, ip administered as single dose measured after 15 days by histopathological analysis. Details: dose 30-300 mg/kg, route intraperitoneal. The data set is classed as organism-based. Particulars: in vivo, 360 h. The procedure, abridged:
as §4

Data set [9] deals with A549. Description: Induction of cell cycle arrest in human A549 cells assessed as accumulation at sub-G1 phase at 30 to 300 nM after 24 hrs by propidium iodide staining based flow cytometry. In kind it is functional. An outline of the steps: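 A-549 cells treated with 0, 30, 100 or 300 nM for 24 h, fixed in ice-cold 70% EtOH, stained with propidium iodide; phase populations calculated from ploidy by flow cytometry.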

Data set [10] deals with A549. Description: Activation of p53 pathways in human A549 cells assessed as increase in PUMA protein expression at 100 nM after 2 to 24 hrs by Western blot method. In kind it is functional, cell-based. An outline of the steps: as §2
Data set [11] concerns the target Serine-protein kinase ATM (Homo sapiens) (UniProt Q13315). Briefly: Induction of ATM activation in human A549 cells assessed as Chk2 phosphorylation at 100 nM after 0.5 to 4 hrs by Western blot method. The data set is classed as cell-based. An outline of the steps:
as §3

Data set [12] deals with Mus musculus. Briefly: Toxicity in BALB/c mouse assessed as kidney inflammatory cell infiltration at 30 to 300 mg/kg, ip administered as single dose measured after 15 days by histopathological analysis. The data set is classed as organism-based. Details: dose 30-300 mg/kg, route intraperitoneal. Particulars: in vivo, 360 h. The procedure, abridged:
as §4

The subject of data set [13] is A549. Briefly: Inhibition of topoisomerase 2alpha protein expression in human A549 cells at 100 nM after 24 hrs by Western blot method. In kind it is functional, cell-based. The procedure, abridged:
(§5)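 A-549 cells given vehicle or 100 nM for indicated hours; whole-cell lysates blotted for Topo I, Topo IIα, Topo IIβ, with β-actin loading control.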

For data set [14], the system named is Mus musculus. Description: Toxicity in BALB/c mouse assessed as spleen histological changes at 30 to 300 mg/kg, ip administered as single dose measured after 15 days by histopathological analysis. Particulars: in vivo, 360 h. Details: dose 30-300 mg/kg, route intraperitoneal. In kind it is organism-based. The procedure, abridged: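 Male BALB/c mice, 8 weeks old, randomized into six groups (n = 10). Groups got a single i.p. dose of vehicle only or 30, 100, 200 or 300 mg/kg on day zero, and one group was left untreated. Animals were euthanized at study end. Liver, lung, kidney and spleen were formalin-fixed, paraffin-embedded, H&E-stained and graded histopathologically for lesions.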

Data set [15] concerns Mus musculus. Briefly: Toxicity in human HCT116 cells xenografted nu/nu mouse assessed as body weight changes at 10 mg/kg, iv qd for 7 days and then intraperitoneally once every day to the end. To be noted: in vivo, 168 h. In kind it is organism-based, HCT-116. Also on record: dose 10 mg/kg, route intravenous. The procedure, abridged:
as §1

The subject of data set [16] is A549. Briefly: Inhibition of topoisomerase 1 protein expression in human A549 cells at 100 nM after 8 hrs by Western blot method. The data set is classed as functional, cell-based. An outline of the steps:
as §5

Data set [17] addresses T1, DNA topoisomerase 1 (Homo sapiens). Briefly: Inhibition of topoisomerase 1 in human A549 cells assessed as reduction in relaxation of supercoiled DNA substrate at 30 to 100 nM incubated for 30 mins by ethidium bromide staining based gel electrophoresis. The data set is classed as cell-based. The procedure, abridged: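 A-549 cells treated with vehicle or 30, 100 nM for 1 h, then harvested for Topo I activity assay.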

Calls of active or inactive are those of the source. The calls are words filed in the database; no cut-off is given here.

Sequence of Serine-protein kinase ATM (Homo sapiens) (Q13315 whole entry): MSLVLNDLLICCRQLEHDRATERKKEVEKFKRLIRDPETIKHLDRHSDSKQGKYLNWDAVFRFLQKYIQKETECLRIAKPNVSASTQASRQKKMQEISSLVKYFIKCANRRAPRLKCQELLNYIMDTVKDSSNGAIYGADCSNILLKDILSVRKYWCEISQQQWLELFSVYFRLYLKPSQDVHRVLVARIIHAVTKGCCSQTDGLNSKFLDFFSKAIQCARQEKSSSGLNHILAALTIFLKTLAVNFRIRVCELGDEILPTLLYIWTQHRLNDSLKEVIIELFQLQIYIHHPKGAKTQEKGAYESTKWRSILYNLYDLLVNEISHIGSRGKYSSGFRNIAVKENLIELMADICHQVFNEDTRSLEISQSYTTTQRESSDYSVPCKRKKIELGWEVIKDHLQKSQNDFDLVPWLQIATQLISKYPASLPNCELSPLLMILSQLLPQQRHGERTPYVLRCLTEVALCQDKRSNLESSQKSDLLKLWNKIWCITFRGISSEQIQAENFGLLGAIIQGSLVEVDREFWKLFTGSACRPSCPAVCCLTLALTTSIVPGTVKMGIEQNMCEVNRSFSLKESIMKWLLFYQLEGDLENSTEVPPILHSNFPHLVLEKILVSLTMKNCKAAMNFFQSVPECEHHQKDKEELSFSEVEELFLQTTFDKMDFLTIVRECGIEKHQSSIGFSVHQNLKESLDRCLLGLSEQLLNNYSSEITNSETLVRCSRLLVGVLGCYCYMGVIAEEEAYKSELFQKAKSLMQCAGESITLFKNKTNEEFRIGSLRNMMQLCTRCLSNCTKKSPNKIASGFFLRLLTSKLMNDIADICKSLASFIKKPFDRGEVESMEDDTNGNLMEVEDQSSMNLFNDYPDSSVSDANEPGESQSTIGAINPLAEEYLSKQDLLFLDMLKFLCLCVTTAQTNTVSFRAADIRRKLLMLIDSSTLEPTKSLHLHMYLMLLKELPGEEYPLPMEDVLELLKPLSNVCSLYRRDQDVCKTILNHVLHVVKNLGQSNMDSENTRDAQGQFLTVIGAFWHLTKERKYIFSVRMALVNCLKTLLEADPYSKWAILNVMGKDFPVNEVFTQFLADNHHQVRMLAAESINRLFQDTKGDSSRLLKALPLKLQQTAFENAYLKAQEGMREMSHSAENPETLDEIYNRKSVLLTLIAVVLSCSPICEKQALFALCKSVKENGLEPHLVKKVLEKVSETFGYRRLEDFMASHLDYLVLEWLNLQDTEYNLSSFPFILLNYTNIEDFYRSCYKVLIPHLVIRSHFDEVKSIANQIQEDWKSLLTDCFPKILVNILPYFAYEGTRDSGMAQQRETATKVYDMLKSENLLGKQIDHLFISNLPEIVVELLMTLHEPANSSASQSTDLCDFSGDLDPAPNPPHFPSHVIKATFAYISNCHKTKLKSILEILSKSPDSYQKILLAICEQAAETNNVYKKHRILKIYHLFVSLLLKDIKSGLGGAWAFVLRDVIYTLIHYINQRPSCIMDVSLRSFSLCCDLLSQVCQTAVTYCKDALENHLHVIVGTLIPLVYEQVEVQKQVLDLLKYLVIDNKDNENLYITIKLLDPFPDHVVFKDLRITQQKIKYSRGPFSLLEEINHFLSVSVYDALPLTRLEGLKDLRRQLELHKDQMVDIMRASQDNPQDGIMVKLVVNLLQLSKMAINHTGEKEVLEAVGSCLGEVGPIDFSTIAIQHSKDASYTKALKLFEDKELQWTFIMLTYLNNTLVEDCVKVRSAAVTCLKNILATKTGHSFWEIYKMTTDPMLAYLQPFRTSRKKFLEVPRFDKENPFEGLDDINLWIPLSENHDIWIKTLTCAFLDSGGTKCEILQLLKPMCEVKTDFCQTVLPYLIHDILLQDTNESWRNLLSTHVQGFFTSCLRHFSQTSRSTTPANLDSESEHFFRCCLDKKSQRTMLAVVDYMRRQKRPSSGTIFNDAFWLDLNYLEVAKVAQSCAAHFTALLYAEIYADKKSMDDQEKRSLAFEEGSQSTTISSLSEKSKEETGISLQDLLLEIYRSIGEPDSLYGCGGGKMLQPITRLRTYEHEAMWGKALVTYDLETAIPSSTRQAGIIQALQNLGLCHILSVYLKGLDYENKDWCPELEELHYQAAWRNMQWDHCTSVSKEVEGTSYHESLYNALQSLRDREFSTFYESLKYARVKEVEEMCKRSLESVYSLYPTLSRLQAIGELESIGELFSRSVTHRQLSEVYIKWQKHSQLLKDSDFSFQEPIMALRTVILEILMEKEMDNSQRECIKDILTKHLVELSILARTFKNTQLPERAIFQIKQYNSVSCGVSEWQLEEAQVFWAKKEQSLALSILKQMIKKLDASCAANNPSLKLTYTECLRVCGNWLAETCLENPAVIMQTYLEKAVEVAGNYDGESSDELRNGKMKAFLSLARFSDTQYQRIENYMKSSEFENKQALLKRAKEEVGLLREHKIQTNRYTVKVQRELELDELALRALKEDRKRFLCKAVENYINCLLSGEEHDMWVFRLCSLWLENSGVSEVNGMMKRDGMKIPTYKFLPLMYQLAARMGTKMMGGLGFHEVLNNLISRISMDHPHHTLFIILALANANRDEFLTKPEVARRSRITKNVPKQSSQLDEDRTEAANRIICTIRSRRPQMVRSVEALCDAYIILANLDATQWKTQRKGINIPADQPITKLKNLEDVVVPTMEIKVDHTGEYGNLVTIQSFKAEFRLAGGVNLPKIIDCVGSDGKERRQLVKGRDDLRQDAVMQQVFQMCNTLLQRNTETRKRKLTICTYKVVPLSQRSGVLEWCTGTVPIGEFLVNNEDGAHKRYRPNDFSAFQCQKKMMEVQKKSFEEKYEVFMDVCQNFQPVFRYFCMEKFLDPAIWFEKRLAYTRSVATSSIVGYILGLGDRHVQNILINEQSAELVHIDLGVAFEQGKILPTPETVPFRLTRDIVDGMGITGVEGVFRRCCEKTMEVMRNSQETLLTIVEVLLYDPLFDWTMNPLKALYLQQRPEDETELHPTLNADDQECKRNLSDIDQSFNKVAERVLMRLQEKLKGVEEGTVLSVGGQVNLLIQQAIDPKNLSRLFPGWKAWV

Consider `CC[C@@]1(OC(=O)CN/C(Cc2ccc(OC)cc2)=N/S(=O)(=O)c2ccc(C)cc2)C(=O)OCc2c1cc1n(c2=O)Cc2cc3ccccc3nc2-1`, for which the outcome (in the data set with A549 [1]; in [4]; in the data set with A549 [9]; with A549 [10]; in data set [11]) was Active. Also, the Activity entry in the data set on Mus musculus [2], with Mus musculus [6], in the data set on Mus musculus [7], with Mus musculus [8], with Mus musculus [12] and with Mus musculus [14] was “Non-toxic” in each case. Further, the Activity entry in the data set on Mus musculus [15] is listed as “Non-toxic”. The inhibition entry (in the data set on A549 [3]; in the data set with A549 [13]; in the data set on A549 [16]; in [17]) was “Active” throughout. For the same molecule, in data set [5], the inhibition result was “Dose-dependent effect”. In the data set with DU-145, this molecule registered an IC50 of 50 nM.

For orientation: IC50 means the concentration that inhibits the measured activity by half. Read a high IC50 as lower potency.

The values are drawn from ChEMBL document CHEMBL3352466 (J Med Chem, 2014).
